The subject of data set [1] is Mycobacterium tuberculosis. Kind of data set: Antituberculosis activity against Mycobacterium tuberculosis H37Ra ATCC 25177 after 6 days using alamar blue dye by broth microdilution assay. The format is functional. As to conditions: H37Ra ATCC 25177, 144 h. The gist of the method:
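Strain H37Ra in a colorimetric Alamar blue broth microdilution assay using duplicate two-fold serial dilutions of drug.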

For data set [2], the target named is T1, Cell division protein FtsZ (Mycobacterium tuberculosis) (UniProt P9WN95).
T1 sequence (whole entry): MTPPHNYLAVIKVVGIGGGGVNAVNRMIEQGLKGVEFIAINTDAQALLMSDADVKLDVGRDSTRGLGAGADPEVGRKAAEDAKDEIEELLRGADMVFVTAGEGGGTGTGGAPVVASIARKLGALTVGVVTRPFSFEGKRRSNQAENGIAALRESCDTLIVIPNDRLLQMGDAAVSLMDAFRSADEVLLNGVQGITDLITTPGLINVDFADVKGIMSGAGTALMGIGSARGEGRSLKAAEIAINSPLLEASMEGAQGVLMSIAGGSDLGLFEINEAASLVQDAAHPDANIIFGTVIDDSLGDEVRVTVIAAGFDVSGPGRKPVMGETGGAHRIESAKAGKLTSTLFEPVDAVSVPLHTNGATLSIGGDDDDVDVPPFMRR
Nature of the data set: Inhibition of Mycobacterium tuberculosis FtsZ polymerization expressed in Escherichia coli at 100 uM by light scattering assay.

The test system of a further data set is Vero. Nature of the data set: Cytotoxicity against african green monkey Vero cells after 72 hrs by celltiter-glo assay. The following applies: chlorocebus sabaeus. The format is cell-based. The method, boiled down: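 Vero cells grown in culture with compound across a 10-point dose-response curve. CC50 is extrapolated as the concentration that inhibits cell growth by 50%. Each compound was assayed at least three times.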
Background: In ATP-based viability assays light output follows the ATP content of the culture.

Data set [3] concerns Mycobacterium tuberculosis. Nature of the data set: Antituberculosis activity against Mycobacterium tuberculosis H37Rv ATCC 27294 after 7 days using alamar blue assay. The format is functional. The following applies: 168 h. The gist of the method:
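Strain H37Rv growth measured over a 10-point dose-response curve. IC90, the concentration inhibiting bacterial growth by 90%, is extrapolated from the curve.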
On the technique in general: The colour change of resazurin is a common sign of viable cells or microbes.

Data set [4] in a line: Inhibition of purified bovine tubulin polymerization by light scattering assay. On the set-up: species or system Bos taurus. The gist of the method:
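Tubulin polymerization assay. IC50 is the concentration that inhibits polymerization by 50%. Each compound was analyzed at least three times, reported as mean ± standard deviation.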

Data set [5] concerns the target T2, Cell division protein FtsZ (Mycobacterium tuberculosis, UniProt P9WN95).
T2 sequence (P9WN95 whole entry): T1 sequence (whole entry)
Kind of data set: Inhibition of Mycobacterium tuberculosis FtsZ polymerization expressed in Escherichia coli by light scattering assay. The gist of the method: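 Mtb FtsZ polymerization assay with each compound run at least three times. IC50 is the concentration that inhibits polymerization by 50%, reported as mean ± standard deviation.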

For a further data set, the species on record is Bos taurus. Kind of data set: Inhibition of purified bovine tubulin polymerization at 100 uM by light scattering assay.
Data set [6] concerns Mycobacterium tuberculosis. Kind of data set: Antitubercular activity against Mycobacterium tuberculosis infected in interferon-gamma-gene-disrupted C57BL/6 mouse model assessed as reduction in bacterial load in spleen at 10 mg/kg, po administered daily measured after 9 days. The format is functional. The gist of the method: (§1)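 Interferon-γ gene-disrupted C57BL/6 (GKO) mice infected with M. tuberculosis. Compound given at 10 mg/kg in 0.5% methyl cellulose by daily gavage for 9 days. Read-out is the reduction in bacterial load (Log10 CFU) in lungs or spleen versus untreated controls, with significance judged by P value (0.05 threshold).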

The subject of data set [7] is Mycobacterium tuberculosis. Nature of the data set: Antitubercular activity against Mycobacterium tuberculosis infected in interferon-gamma-gene-disrupted C57BL/6 mouse model assessed as reduction in bacterial load in lung at 10 mg/kg, po administered daily measured after 9 days. The format is functional. The gist of the method: as §1
The subject of data set [8] is Mycobacterium tuberculosis. Kind of data set: Antitubercular activity against Mycobacterium tuberculosis infected in interferon-gamma-gene-disrupted C57BL/6 mouse model assessed as reduction in bacterial load in spleen at 10 mg/kg, po administered daily. The format is functional. The method, boiled down: as §1
Data set [9] concerns Mus musculus. Nature of the data set: Toxicity in C57BL/6 mouse model assessed as adverse event at 30 mg/kg administered via gavage. The format is organism-based. On the set-up: dose 30 mg/kg. The following applies: in vivo, po. The method, boiled down:
(§2)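 Acute maximum tolerated dose study in C57BL/6 mice. Escalating oral gavage doses up to 300 mg/kg were given daily for 3 days, formulated in 0.5% methyl cellulose. Dosage was scaled back if mortality or adverse effects were observed.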

In data set [10] the test system is Mus musculus. Nature of the data set: Toxicity in C57BL/6 mouse model assessed as lethality at 300 mg/kg administered via gavage. The format is organism-based. Details: dose 300 mg/kg. As to conditions: in vivo, po. The method, boiled down:
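Acute maximum tolerated dose study in C57BL/6 mice. Escalating doses up to 300 mg/kg were given daily for 3 days by gavage in 0.5% methyl cellulose, and doses were scaled back if mortality or adverse effects appeared.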

Data set [11] relates to Mycobacterium tuberculosis. Nature of the data set: Antitubercular activity against Mycobacterium tuberculosis infected in interferon-gamma-gene-disrupted C57BL/6 mouse model assessed as reduction in bacterial load in lung at 10 mg/kg, po administered daily. The format is functional. The gist of the method: as §1
Data set [12] has as its system Mus musculus. Nature of the data set: Toxicity in C57BL/6 mouse model assessed as adverse event at 100 mg/kg administered via gavage. The format is organism-based. On the set-up: dose 100 mg/kg. The following applies: in vivo, po. The method, boiled down: as §2

Values after ≈ are worked out from the molar mass of the structure shown.

Turning to `CCOC(=O)Nc1cc(NCCCCN(CC)CC)c2nc(-c3cccs3)c(-c3cccs3)nc2n1`, the MIC – broadly, the smallest concentration in the dilution series that meets the test's criterion for growth inhibition – in data set [1] is 0.23 µM (≈ 0.121 µg/mL). In [2], the inhibition (in general, how much of the control response was suppressed) was found to be 64%. Also, the CC50 (as a rule, the concentration that lowers cell viability or growth by half) in the data set with Vero was more than 40 µM. For the same compound, the IC90 (in general, the concentration needed for an effect of 90%) in data set [3] was more than 100 µM. Besides, the IC50 (in general, the concentration that inhibits the measured activity by half) in data set [4] is more than 100 µM.
Take `CCOC(=O)Nc1nc(NCCCCN(CC)CC)c2c(n1)SC(c1ccccc1)C(c1ccccc1)=N2` (stereo not given): the lowest concentration to inhibit growth in [1] (MIC) was 52 µM (≈ 27.7 µg/mL). Moreover, the IC50 in [5] worked out at 46.2 µM; in data set [4], 69.7 µM. This compound also yielded a CC50 in the data set with Vero of more than 40 µM. It took 18 µM to reach the 90% level in data set [3] (IC90).
In turn, `CCOC(=O)Nc1nc(NC(C)CCCN(CC)CC)c2nc(-c3ccccc3)c(-c3ccccc3)nc2n1` (stereo not given) yielded an MIC in data set [1] of 3.8 µM (≈ 2.01 µg/mL). This compound had an inhibition in the data set listed under Bos taurus of 24%. Besides, the IC50 in data set [5] turned out to be 38.1 µM. This compound also registered an IC90 in [3] of 1.9 µM.
Consider `CCOC(=O)Nc1cc(NCCN(CC)CC)c2nc(-c3ccccc3)c(-c3ccccc3)nc2n1`, for which the minimum inhibitory concentration (MIC) in data set [1] stood at 1.7 µM (≈ 0.824 µg/mL). The compound also displayed an inhibition in [2] of 59%. Also, the CC50 in the data set with Vero is 2.7 µM. It took 0.38 µM to reach the 90% level in data set [3] (IC90). In addition, the IC50 in data set [4] was more than 100 µM.
In the case of `CCOC(=O)Nc1cc(NC(C)CCCN(CC)CC)c2nc(-c3ccccn3)c(-c3ccccn3)nc2n1` (stereo not given), in data set [1], inhibition of growth (MIC) required 54 µM (≈ 28.5 µg/mL). In addition, the IC50 is 45.7 µM in data set [5] and more than 100 µM in [4]. The CC50 in the data set with Vero was more than 40 µM. In data set [3], this compound returned an IC90 of more than 100 µM.
With `CCOC(=O)Nc1cc(NCCCCN(CC)CC)c2nc(-c3ccccc3)c(-c3ccccc3)nc2n1`, the MIC in data set [1] came to 0.24 µM (≈ 0.123 µg/mL). In the data set filed under Bos taurus, the inhibition came out at 40%. The same compound came in with an IC50 in [5] of 52 µM. The compound further had a CC50 with Vero of 1.8 µM. The compound further gave an IC90 in data set [3] of less than 0.19 µM.
`CCOC(=O)Nc1cc(NC(C)CCCN(CC)CC)c2nc(-c3ccco3)c(-c3ccco3)nc2n1` (stereo not given) had a minimal inhibitory concentration (MIC) in data set [1] of 3.6 µM (≈ 1.82 µg/mL). Also, the IC50 was 26.8 µM in [5] and more than 100 µM in [4]. In the data set with Vero, the CC50 is more than 40 µM. In data set [3], this compound returned an IC90 of 7 µM.
The like results for `CCOC(=O)Nc1nc(NC(C)CCCN(CC)CC)c2c(n1)SC(c1ccccc1)C(c1ccccc1)=N2` (stereo not given) were, in that order, 49 µM (≈ 26.8 µg/mL), 46 µM, more than 100 µM, more than 40 µM and 21.7 µM.
Taken in the same sequence, the figures for `CCOC(=O)Nc1cc(NCCN(CC)CC)c2nc(-c3ccco3)c(-c3ccco3)nc2n1` were 8.7 µM (≈ 4.04 µg/mL), 34.8 µM, more than 100 µM, 5.5 µM and more than 100 µM.
As for `CCOC(=O)Nc1cc(NC(C)CCCN(CC)CC)c2nc(-c3cccs3)c(-c3cccs3)nc2n1` (stereo not given), in data set [1], 0.43 µM (≈ 0.232 µg/mL) was the least that counted as inhibitory (MIC). Also, the log10cfu in data set [6] is 0.58; in data set [7], 0.51. Also, the figures for the concentration for half-maximal inhibition (IC50) in [5] and in [4] were 34.3 µM and more than 100 µM, respectively. In the data set with Vero, this compound came in with a half-maximal cytotoxic concentration (CC50) of more than 40 µM. This compound had an IC90 in data set [3] of less than 0.19 µM.
In the case of `CCN(CC)CCCC(C)Nc1cc(N)nc2nc(-c3ccco3)c(-c3ccco3)nc12` (stereo not given), in data set [1], the MIC was 150 µM (≈ 65.2 µg/mL). Besides, the IC50 is 18.6 µM in [5] and more than 100 µM in [4]. Moreover, in the data set on Vero, the CC50 came to 14 µM. In data set [3], this compound yielded an IC90 of more than 100 µM.
`CCN(CC)CCCC(C)Nc1cc(N)nc2nc(-c3cccs3)c(-c3cccs3)nc12` (stereo not given): it took 17 µM (≈ 7.93 µg/mL) to inhibit growth in data set [1] (MIC). Also, the IC50 in data set [5] was 29.5 µM; in [4], more than 100 µM. This compound also yielded a CC50 with Vero of 5.9 µM. Also, the IC90 in data set [3] was determined as 4.1 µM.
Taken in the same sequence, the figures for `CCOC(=O)Nc1cc(NC(C)CCCN(CC)CC)c2nc(CC)c(CC)nc2n1` (stereo not given) were more than 290 µM, more than 100 µM, more than 100 µM, more than 40 µM and more than 50 µM.
In the case of `CCOC(=O)Nc1cc(NC(C)CCCN(CC)CC)c2nc(C)c(C)nc2n1` (stereo not given), the MIC in data set [1] is more than 290 µM. The IC50 in data set [5] and in data set [4] was more than 100 µM throughout. In the data set with Vero, the CC50 is more than 40 µM. Further, in data set [3], the IC90 is more than 100 µM.
For `CCOC(=O)Nc1cc(NCCN(C)C)c2nc(-c3cccs3)c(-c3cccs3)nc2n1`, the lowest concentration to inhibit growth in data set [1] (MIC) was 1.1 µM (≈ 0.515 µg/mL). The figures for the IC50 in data set [5] and in [4] were 27.3 µM and more than 100 µM, respectively. Also, in the data set on Vero, the half-maximal cytotoxic concentration (CC50) was 1.6 µM. In addition, the IC90 in [3] is less than 0.19 µM.
Taken in the same sequence, the figures for `CCOC(=O)Nc1cc(NCCN(C)C)c2nc(-c3ccco3)c(-c3ccco3)nc2n1` were not above 7 µM, 34.1 µM, more than 100 µM, 37 µM and 29 µM.
Taken in the same sequence, the figures for `CCOC(=O)Nc1cc(NCCCCN(CC)CC)c2nc(-c3ccco3)c(-c3ccco3)nc2n1` were 3.6 µM (≈ 1.77 µg/mL), 16.4 µM, 41 µM, more than 40 µM and more than 100 µM.
Taken in the same sequence, the figures for `CCOC(=O)Nc1cc(NCCN(CC)CC)c2nc(-c3cccs3)c(-c3cccs3)nc2n1` were not above 7.9 µM, 21 µM, more than 100 µM, 6.3 µM and 0.92 µM.
Regarding `CCOC(=O)Nc1cc(NC(C)CCCN(CC)CC)c2nc(-c3ccccc3)c(-c3ccccc3)nc2n1` (stereo not given), the values for the log10cfu in data set [8] and in data set [11] were 0.5 and 0.86, respectively. In data set [1], this compound returned an MIC of 0.47 µM (≈ 0.248 µg/mL). In addition, the Activity result in the data set with Mus musculus [9], with Mus musculus [10] and with Mus musculus [12] was “Toxic” each time. Also, the IC50 is 34.2 µM in data set [5] and more than 100 µM in data set [4]. This compound displayed an IC90 in data set [3] of less than 0.19 µM.
In data set [1], `CCOC(=O)Nc1cc(NCCN(C)C)c2nc(-c3ccccc3)c(-c3ccccc3)nc2n1` returned an MIC not above 7.6 µM. Further, the IC50 in [5] is 54.6 µM; in [4], more than 100 µM. In addition, it took 0.7 µM to reach half-maximal cytotoxicity with Vero (CC50). The compound also had a 90% effect concentration (IC90) in data set [3] of less than 0.19 µM.
